Activity calls are given as the source filed them. The rule behind the calls is not given here.

Here are results for 14 molecules from ChEMBL document CHEMBL2434866, “Synthesis, antibacterial and antioxidant activities of new 1-alkyl-4-(1-alkyl-4-oxo-1,4-dihydroquinolin-2-yl)pyridinium bromides” (2013).

The subject of assay [1] is Proteus vulgaris. Put plainly: Antibacterial activity against Proteus vulgaris ATCC 13315 assessed as growth inhibition at 100 ug/mL after 18 to 24 hrs by microdilution assay. The class given is functional, organism-based. Background: Dilution methods test growth across graded concentrations, often in twofold steps.
In assay [2] the test system is Pseudomonas aeruginosa. In words: Antibacterial activity against Pseudomonas aeruginosa ATCC 27853 assessed as growth inhibition at 100 ug/mL after 18 to 24 hrs by microdilution assay. Type of assay: functional, organism-based.
Assay [3] deals with Klebsiella pneumoniae. In words: Antibacterial activity against Klebsiella pneumoniae ATCC 13883 assessed as growth inhibition at 100 ug/mL after 18 to 24 hrs by microdilution assay. Type of assay: functional, organism-based.
The subject of assay [4] is Staphylococcus aureus. In words: Antibacterial activity against Staphylococcus aureus ATCC 25923 assessed as growth inhibition at 100 ug/mL after 18 to 24 hrs by microdilution assay. Type of assay: functional, organism-based.
Assay [5] relates to Enterococcus faecalis. Put plainly: Antibacterial activity against Enterococcus faecalis ATCC 29212 assessed as growth inhibition at 100 ug/mL after 18 to 24 hrs by microdilution assay. The class given is functional, organism-based.
Assay [6] deals with Bacillus spizizenii. Put plainly: Antibacterial activity against Bacillus subtilis ATCC 6633 assessed as growth inhibition at 100 ug/mL after 18 to 24 hrs by microdilution assay. Type of assay: functional.
Assay [7] is described as follows: Antioxidant activity assessed as trolox equivalent of ferric ion reducing activity using fe2+-TPTZ at 1 mg/ml after 20 mins by FRAP assay. Type of assay: functional. The essentials:
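Sample at 1 mg/mL was mixed with reagent, kept 20 min at room temperature, and read at 595 nm against a water blank. Triplicates were corrected for reagent and sample blanks. TEAC came from a five-point Trolox calibration curve.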

The test system of assay [8] is Radical scavenging activity. Put plainly: Antioxidant activity assessed as DPPH radical scavenging activity after 50 mins. Type of assay: functional. The procedure, abridged: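 DPPH• in methanol was mixed 1:1 with sample at five final concentrations (6.25–100.00), vortexed, and kept 50 min at room temperature. Absorbance was read at 517 nm and plotted against concentration, with reagent-blank and solvent controls. SC50 was read from the graph as the concentration halving the initial DPPH•.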
For orientation: Loss of DPPH colour is used to gauge radical scavenging.

Assay [9] deals with Proteus vulgaris. In words: Antibacterial activity against Proteus vulgaris ATCC 13315 assessed as growth inhibition after 18 to 24 hrs by microdilution assay. The class given is functional. The essentials:
(§1)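 Broth microdilution MIC in LB medium at pH 7.2. Compounds came from DMSO stocks and were serially diluted from 1000 to 7.8 (final). Inoculum was mid-log cells diluted to OD600 0.004 (about 5 × 10^5 CFU/mL). Plates were incubated at 37 °C for 18–24 h. MIC was the last dilution without visible turbidity. Controls were DMSO solvent, medium ± antibiotic, and ampicillin.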

Assay [10] has as its system Pseudomonas aeruginosa. In words: Antibacterial activity against Pseudomonas aeruginosa ATCC 27853 assessed as growth inhibition after 18 to 24 hrs by microdilution assay. The class given is functional. The essentials:
as §1

The test system of assay [11] is Klebsiella pneumoniae. In words: Antibacterial activity against Klebsiella pneumoniae ATCC 13883 assessed as growth inhibition after 18 to 24 hrs by microdilution assay. Type of assay: functional. The procedure, abridged:
as §1

The test system of assay [12] is Enterococcus faecalis. In words: Antibacterial activity against Enterococcus faecalis ATCC 29212 assessed as growth inhibition after 18 to 24 hrs by microdilution assay. Type of assay: functional. The procedure, abridged: as §1
In assay [13] the test system is Bacillus spizizenii. In words: Antibacterial activity against Bacillus subtilis ATCC 6633 assessed as growth inhibition after 18 to 24 hrs by microdilution assay. Type of assay: functional. The procedure, abridged:
as §1

Assay [14] deals with Staphylococcus aureus. In words: Antibacterial activity against Staphylococcus aureus ATCC 25923 assessed as growth inhibition after 18 to 24 hrs by microdilution assay. Type of assay: functional. The essentials: as §1

For `CC1(C)S[C@@H]2[C@H](NC(=O)[C@H](N)c3ccccc3)C(=O)N2[C@H]1C(=O)O`, the “growth inhibition (GI)” value in the assay with Proteus vulgaris [1], in the assay with Pseudomonas aeruginosa [2], with Klebsiella pneumoniae [3], in the assay on Staphylococcus aureus [4], in the assay on Enterococcus faecalis [5] and with Bacillus spizizenii [6] was “Active” in each case.

For the molecule `O=c1cc(-c2ccncc2)[nH]c2ccccc12`, the Activity in assay [7] was found to be 46 equiv. In assay [8], the SC50 was determined as 133 µg/mL.

On to `CCCCCCCCCCCCCCCn1c(-c2cc[n+](CCCCCCCCCCCCCCC)cc2)cc(=O)c2ccccc21.[Br-]`, for which, in [7], the Activity came out at 66 equiv. In addition, the SC50 in assay [8] turned out to be 133 µg/mL. The MIC (commonly the least concentration at which growth counts as inhibited) came out at 500 µg/mL in the assay on Proteus vulgaris [9]; 500 µg/mL in the assay with Pseudomonas aeruginosa [10]; 250 µg/mL with Klebsiella pneumoniae [11]; 250 µg/mL in the assay on Enterococcus faecalis [12]; 500 µg/mL with Bacillus spizizenii [13]; 500 µg/mL with Staphylococcus aureus [14].

Consider `CCCCCCn1c(-c2cc[n+](CCCCCC)cc2)cc(=O)c2ccccc21.[Br-]`, for which the Activity in assay [7] turned out to be 141 equiv. Besides, the SC50 in [8] was 56 µg/mL. The MIC in the assay on Proteus vulgaris [9] stood at 62.5 µg/mL; with Pseudomonas aeruginosa [10], 7.8 µg/mL; in the assay on Klebsiella pneumoniae [11], 15.6 µg/mL; with Enterococcus faecalis [12], 31.2 µg/mL; in the assay with Bacillus spizizenii [13], 31.2 µg/mL; with Staphylococcus aureus [14], 7.8 µg/mL.

For the molecule `CCCCCCCCCCCCn1c(-c2cc[n+](CCCCCCCCCCCC)cc2)cc(=O)c2ccccc21.[Br-]`, the Activity in [7] was found to be 39 equiv. For the same molecule, the SC50 in assay [8] is 82 µg/mL. For the same molecule, the MIC in the assay with Proteus vulgaris [9] was 125 µg/mL; in the assay on Pseudomonas aeruginosa [10], 125 µg/mL; in the assay on Klebsiella pneumoniae [11] it was 125 µg/mL; with Enterococcus faecalis [12], 125 µg/mL; in the assay on Bacillus spizizenii [13] it was 250 µg/mL; in the assay on Staphylococcus aureus [14], 125 µg/mL.

For the molecule `CCCCCCCCCCCCCCn1c(-c2cc[n+](CCCCCCCCCCCCCC)cc2)cc(=O)c2ccccc21.[Br-]`, the Activity in [7] was found to be 14 equiv. In assay [8], the SC50 was 72 µg/mL. Also, the MIC was 500 µg/mL in the assay on Proteus vulgaris [9]; 500 µg/mL with Pseudomonas aeruginosa [10]; 500 µg/mL in the assay on Klebsiella pneumoniae [11]; 250 µg/mL with Enterococcus faecalis [12]; 500 µg/mL with Bacillus spizizenii [13]; 500 µg/mL in the assay with Staphylococcus aureus [14].

In the case of `CCCCCCCCCCCn1c(-c2cc[n+](CCCCCCCCCCC)cc2)cc(=O)c2ccccc21.[Br-]`, the Activity in assay [7] was 44 equiv. In [8], the SC50 is 72 µg/mL. The MIC in the assay on Proteus vulgaris [9] amounted to 31.2 µg/mL; in the assay with Pseudomonas aeruginosa [10] it was 62.5 µg/mL; in the assay on Klebsiella pneumoniae [11], 125 µg/mL; with Enterococcus faecalis [12], 125 µg/mL; in the assay with Bacillus spizizenii [13], 125 µg/mL; in the assay on Staphylococcus aureus [14], 62.5 µg/mL.

As to `CCCCCn1c(-c2cc[n+](CCCCC)cc2)cc(=O)c2ccccc21.[Br-]`, in assay [7], the Activity is 94 equiv. For the same molecule, the SC50 in [8] worked out at 112 µg/mL. In addition, the MIC in the assay with Proteus vulgaris [9] was 62.5 µg/mL; in the assay with Pseudomonas aeruginosa [10], 15.6 µg/mL; in the assay with Klebsiella pneumoniae [11], 31.2 µg/mL; with Enterococcus faecalis [12] it was 62.5 µg/mL; in the assay with Bacillus spizizenii [13], 62.5 µg/mL; with Staphylococcus aureus [14] it was 15.6 µg/mL.

In the case of `CCCCCCCCCCCCCn1c(-c2cc[n+](CCCCCCCCCCCCC)cc2)cc(=O)c2ccccc21.[Br-]`, the Activity in assay [7] is 53 equiv. For the same molecule, the SC50 in assay [8] worked out at 45 µg/mL. In addition, the MIC with Proteus vulgaris [9], in the assay on Pseudomonas aeruginosa [10], in the assay on Klebsiella pneumoniae [11], with Enterococcus faecalis [12], in the assay with Bacillus spizizenii [13] and in the assay on Staphylococcus aureus [14] was 250 µg/mL throughout.

With `Nc1ccccc1C(=O)/C=C/c1ccncc1`, the Activity in [7] worked out at 43 equiv. Further, the SC50 in assay [8] turned out to be 130 µg/mL.

Regarding `CCCCCCCn1c(-c2cc[n+](CCCCCCC)cc2)cc(=O)c2ccccc21.[Br-]`, the Activity in assay [7] was determined as 59 equiv. Further, the SC50 in assay [8] turned out to be 56 µg/mL. Further, the MIC with Proteus vulgaris [9] came out at 125 µg/mL; in the assay on Pseudomonas aeruginosa [10], 62.5 µg/mL; in the assay with Klebsiella pneumoniae [11], 62.5 µg/mL; with Enterococcus faecalis [12], 62.5 µg/mL; in the assay on Bacillus spizizenii [13], 62.5 µg/mL; in the assay on Staphylococcus aureus [14], 31.2 µg/mL.

As to `CCCCCCCCCn1c(-c2cc[n+](CCCCCCCCC)cc2)cc(=O)c2ccccc21.[Br-]`, in [7], the Activity came out at 59 equiv. The SC50 in [8] turned out to be 55 µg/mL. Also, the MIC in the assay on Proteus vulgaris [9] is 31.2 µg/mL; in the assay with Pseudomonas aeruginosa [10] it was 62.5 µg/mL; in the assay with Klebsiella pneumoniae [11], 31.2 µg/mL; in the assay on Enterococcus faecalis [12] it was 62.5 µg/mL; in the assay on Bacillus spizizenii [13] it was 62.5 µg/mL; in the assay with Staphylococcus aureus [14], 31.2 µg/mL.

Regarding `CCCCCCCCCCn1c(-c2cc[n+](CCCCCCCCCC)cc2)cc(=O)c2ccccc21.[Br-]`, in assay [7], the Activity amounted to 40 equiv. Besides, the SC50 in [8] turned out to be 78 µg/mL. Further, the MIC with Proteus vulgaris [9] is 62.5 µg/mL; in the assay on Pseudomonas aeruginosa [10] it was 31.2 µg/mL; in the assay on Klebsiella pneumoniae [11] it was 62.5 µg/mL; in the assay on Enterococcus faecalis [12] it was 125 µg/mL; in the assay on Bacillus spizizenii [13] it was 62.5 µg/mL; with Staphylococcus aureus [14], 62.5 µg/mL.

In the case of `CCCCCCCCn1c(-c2cc[n+](CCCCCCCC)cc2)cc(=O)c2ccccc21.[Br-]`, in [7], the Activity stood at 59 equiv. Also, in assay [8], the SC50 was found to be 85 µg/mL. Also, the minimal inhibitory concentration (MIC) in the assay with Proteus vulgaris [9] was determined as 31.2 µg/mL; in the assay on Pseudomonas aeruginosa [10], 31.2 µg/mL; in the assay with Klebsiella pneumoniae [11], 31.2 µg/mL; with Enterococcus faecalis [12], 62.5 µg/mL; with Bacillus spizizenii [13] it was 31.2 µg/mL; in the assay on Staphylococcus aureus [14] it was 15.6 µg/mL.
